Lmaj promast = reduces viability of Leishmania major promastigotes | resazurin fluorescence viability | inhibition, % at 10 µM | 200,000 tested, 9% active | AID 1063;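 also: promastigotes grown with compound for 44 hours at 28 °C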
PKD1 inh = inhibitors of human PKD1 kinase; Q15139; PKD1 kinase fluorescence polarization assay; inhibition, % (no concentration beside the values); 200,000 tested, 0.056% active; AID 797
ABCG2 inh = blocks JC-1 efflux by human ABCG2 transporter | Q9UNQ0 | IgMXP3 cells, flow cytometry | inhibition, % at 6.6 µM | 190,000 tested, 0.1% active | AID 1325;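 active = inhibition above 80%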;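 also: 0% = DMSO and 100% = nicardipine control wells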
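Test system: IgMXP3 (ABCG2) plus far-red-tagged CCRF-Adr (ABCB1) cells / Amount: 3 million cells/mL in well / Reagent: JC-1 transporter substrate / Timing: 10 min compound exposure, 25 °C / Signal: flow cytometry, 530 nm JC-1 signal / Read-out: percent efflux inhibition, scaled nicardipine 100% to DMSO 0% / Benchmarks: nicardipine as high control, DMSO as low control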
GSH bead fluor = compound fluoresces at 488/530 nm on GSH beads. GSH beads flow cytometry, compound fluorescence 488/530 nm; stronger effect = higher value. fluorescence (KMESF) at 10 µM. 190,000 tested, 0.25% active. AID 1776; in the data active = fluorescence above about 89;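 also: glutathione beads carrying GST-tagged Bcl family fusion proteins plus one bare bead set; values are compound well signal with DMSO vehicle wells as background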
Avidin fluor = avidin bead compound fluorescence profile; fluorescence (KMESF) at 10 µM; 220,000 tested, 0.38% active; Avidin beads, compound fluorescence 488/530 nm, flow cytometry; stronger effect = higher value; AID 1775; in the data active = fluorescence above about 47
ABCB1 inh = human ABCB1 inhibition, ABCG2 as counter-screen; AID 1326; inhibition, % at 6.6 µM; 190,000 tested, 0.067% active; CCRF-Adr cells, JC-1 efflux, flow cytometry; P08183; in the data active = inhibition above about 40%;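 also: 0% = vehicle and 100% = reference inhibitor; higher value means more JC-1 retained so stronger ABCB1 efflux block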
* marks the source's active call; other numbers are inactive results. The sample as a whole holds a higher share of hits than the screen did. Rule as the data show it, unless noted: active = inhibition above about 50%; inactive = the rest.

CC(=O)c1c(C)[nH]c(C(=O)OCC(=O)Nc2cc(S(=O)(=O)N3CCCC3)ccc2Cl)c1C was read as Lmaj promast 72*, PKD1 inh 0, ABCG2 inh 26, GSH bead fluor 15, Avidin fluor 5 and ABCB1 inh 1.
O=C(NCCCN1CCOCC1)c1sc2cc(F)ccc2c1Cl was read as Lmaj promast 93*, PKD1 inh -8, ABCG2 inh 10, GSH bead fluor 14, Avidin fluor 15 and ABCB1 inh 3.
CO/N=C/c1ccc(Sc2ccccc2)c([N+](=O)[O-])c1 was read as Lmaj promast 3, PKD1 inh 1, ABCG2 inh 2, GSH bead fluor 21, Avidin fluor 14 and ABCB1 inh 0.
For O=C(NCCOC(=O)c1ccc(Cl)c(S(=O)(=O)N2CCCCC2)c1)c1ccncc1 the results were Lmaj promast 51*, PKD1 inh -7, ABCG2 inh 2, GSH bead fluor 12, Avidin fluor 6 and ABCB1 inh 1.
`COc1ccc(N(CC(=O)N/N=C(\C)CCc2ccccc2)S(=O)(=O)c2ccc(C)cc2)cc1` gave Avidin fluor 7.
`CC(=O)c1ccc(OCCCC(=O)Nc2ccc(C)c(S(=O)(=O)N(C)C)c2)cc1` gave Lmaj promast 61*, PKD1 inh -1, ABCG2 inh 25, GSH bead fluor 10, Avidin fluor 16 and ABCB1 inh 1.
Screening O=C(N/N=C/C(Br)=C/c1ccccc1)c1n[nH]c2c1CCC2 returned Lmaj promast 98*, PKD1 inh -4, GSH bead fluor 17 and Avidin fluor 5.
Screening COc1ccc2c(c1)sc(=N)n2C returned Lmaj promast 101*, PKD1 inh 2, ABCG2 inh 1, GSH bead fluor 12, Avidin fluor 10 and ABCB1 inh 0.
Screening Nc1c(C(=O)OCC2CCCO2)c2nc3ccccc3nc2n1C1CCCC1 (centres undefined) returned Lmaj promast 51*, PKD1 inh 6, ABCG2 inh 27, GSH bead fluor 36, Avidin fluor 8 and ABCB1 inh 4.
Screening OCCN1CCN(CCSc2ccccc2)CC1 returned Lmaj promast 56*, PKD1 inh -8, ABCG2 inh 1, GSH bead fluor 9, Avidin fluor 36 and ABCB1 inh 0.
`COc1cc(/C=N/NC(=O)c2ccc(C)nc2)cc([N+](=O)[O-])c1O` gave Lmaj promast 6, PKD1 inh -4, ABCG2 inh 3, GSH bead fluor 13, Avidin fluor 12 and ABCB1 inh 1.
Screening O=C(Nc1cccc(S(=O)(=O)NCc2ccco2)c1)c1cc(-c2ccc(F)cc2)nc2ccccc12 returned Lmaj promast 98*, PKD1 inh 2, ABCG2 inh -3, GSH bead fluor 6, Avidin fluor 6 and ABCB1 inh -1.
`O=C(CCSCCc1ccccn1)Nc1cccc([N+](=O)[O-])c1` gave Lmaj promast -1, PKD1 inh 8, ABCG2 inh 14, GSH bead fluor 9, Avidin fluor 18 and ABCB1 inh 0.
`Cc1nsc(Nc2ccc([N+](=O)[O-])cc2)c1C#N` gave Lmaj promast 8, PKD1 inh -1, ABCG2 inh 11, GSH bead fluor 12, Avidin fluor 8 and ABCB1 inh 1.
`COc1ccc(C(=O)Cn2c(NCCO)nc3ccccc32)cc1` gave Lmaj promast 1, PKD1 inh -1, ABCG2 inh 1, GSH bead fluor 14, Avidin fluor 11 and ABCB1 inh 1.
For Cc1cc2oc(C(=O)Nc3ccc(S(=O)(=O)N4CCCC(C)C4)cc3)cc(=O)c2cc1Cl (centres undefined) the results were Lmaj promast 39, PKD1 inh 1, ABCG2 inh 0, GSH bead fluor 9, Avidin fluor 13 and ABCB1 inh 0.
For CNc1cc(C)nc(-n2nc(C)cc2C)n1 the results were Lmaj promast -5, PKD1 inh 8, ABCG2 inh 1, GSH bead fluor 28, Avidin fluor 15 and ABCB1 inh 0.
For COc1ccc(C(=O)C2CCCN(Cc3c[nH]c4ccccc34)C2)c(OC)c1 (centres undefined) the results were Lmaj promast 62*, PKD1 inh 4, ABCG2 inh 4, GSH bead fluor 9, Avidin fluor 3 and ABCB1 inh 5.
`COc1ccc(OC)c(Nc2ncnc3ccccc23)c1` gave Lmaj promast 40, PKD1 inh 0, ABCG2 inh 6, GSH bead fluor 29, Avidin fluor 5 and ABCB1 inh 1.
For COc1cc([N+](=O)[O-])ccc1NC(=O)COC(=O)c1n[nH]c2ccccc12 the results were Lmaj promast 60*, PKD1 inh -11, ABCG2 inh 14, GSH bead fluor 7, Avidin fluor 14 and ABCB1 inh 0.
Screening CCCOc1ccc(NC(=O)C2CC(=O)N(C)C(=Nc3cccc(OC)c3)S2)cc1 (centres undefined) returned Lmaj promast -4, PKD1 inh 3, ABCG2 inh 8, GSH bead fluor 13, Avidin fluor 11 and ABCB1 inh 2.
`Brc1ccc(-c2cn3nc4c(nc3n2)CCCC4)cc1` gave Lmaj promast 42, PKD1 inh -3, ABCG2 inh 9, GSH bead fluor 9, Avidin fluor 9 and ABCB1 inh 1.
Screening COc1ccccc1N1CCN(/N=C/C(Cl)=C/c2ccccc2)CC1 returned Avidin fluor 7.
Screening C=CCc1c(C)[nH]c2c(OC)cccc2c1=S returned Lmaj promast 76*, PKD1 inh -4, ABCG2 inh -3, GSH bead fluor 14, Avidin fluor 10 and ABCB1 inh -1.
For CC(C)=CC(=O)OCC(=O)Nc1nc(C)c(Cl)cc1Cl the results were Lmaj promast 11, PKD1 inh -15, ABCG2 inh 3, GSH bead fluor 273*, Avidin fluor 8 and ABCB1 inh 1.
`COc1cccc(OCCOCCOc2ccc(C)cc2[N+](=O)[O-])c1` gave Lmaj promast 3, PKD1 inh 6, ABCG2 inh 61, GSH bead fluor 11, Avidin fluor 11 and ABCB1 inh 2.
Screening O=C(c1cc(-c2ccco2)nc2ccccc12)N1CCN(c2ccc(F)cc2)CC1 returned Lmaj promast 67*, PKD1 inh -5, ABCG2 inh 4, GSH bead fluor 5, Avidin fluor 12 and ABCB1 inh 3.

High-throughput results deposited in PubChem by several laboratories.
